The structures appear in SMILES notation. Bounds are passed on as bounds.

The subject of data set [1] is CCRF-CEM. Briefly: Antiviral activity evaluated as the ability to inhibit the replication of HIV-2 in human T-lymphocytic cells (CEM). The data set is classed as functional, cell-based. Put shortly:
(§1)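 CEM cells at 4 × 10^5 cells/mL infected with HIV-1 (HTLV-IIIB) or HIV-2 (ROD) at ~100 CCID50 per mL. Virus stocks came from infected MT-4 supernatants. Infected cells were mixed with serial compound dilutions. Giant cell formation was scored microscopically after 4–5 days. EC50 is the 50% effective concentration.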

For data set [2], the system named is CCRF-CEM. Briefly: Cytotoxic concentration in Wild Type CEM cells. The format is functional. Particulars: Homo sapiens.
Data set [3] can be described thus: Hydrolysis half life in phosphate buffer. The data set is classed as ADME. The essentials:
(§2)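 Triester at 0.71 mM final in 25 mM Sørensen phosphate buffer, pH 7.3, 37 °C, with AZT as internal standard. Aliquots were frozen in liquid air, then analysed by RP-HPLC (UV 260 nm). k was taken from the slope of the log degradation curve of the starting triester and t1/2 derived from k. Values are the mean of duplicates, in hours.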

For data set [4], the system named is CCRF-CEM. Briefly: Antiviral activity evaluated as the ability to inhibit the replication of HIV-1 in human T-lymphocytic cells (CEM). The format is functional, cell-based. The essentials: as §1
Data set [5] can be described thus: Partition coefficient (logP). The data set is classed as physicochemical. Particulars: octanol/water. The essentials:
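Compound dissolved in 1-octanol, then an equal volume of water added. Phases were vortexed 10 min and separated by centrifugation. Each phase was analysed by RP-HPLC (UV 260 nm). P was calculated from the peak areas of the aqueous and organic phases.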

Data set [6] can be described thus: Selectivity index by CC50 of CEM cells/EC50 of CEM cells against HIV-1. The format is functional, CCRF-CEM.
The subject of data set [7] is C3H/3T3. Description: (§3) Minimal cytotoxic concentration required to cause morphological alteration of C3H/3T3 fibroblast culture cells. Particulars: Mus musculus. The data set is classed as functional. The essentials:
(§4)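 C3H/3T3 cells seeded at 20 000 cells/mL and grown 24 h, then infected with 80 focus-forming units of MSV for 120 min. Medium was replaced with fresh medium containing the test compound. Transformation was examined microscopically after 6 days. EC50 is the concentration giving 50% inhibition of transformation. MCC is the minimum concentration causing microscopically visible morphological alteration of the cultures.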

Data set [8] concerns C3H/3T3. Briefly: (§5) Effect of compound against Moloney murine sarcoma virus (MSV)-induced transformation of C3H/3T3 embryo murine fibroblasts. The format is functional, cell-based. Particulars: Mus musculus. The essentials: as §4
Data set [9] relates to C3H/3T3. The description is as §3. Particulars: Mus musculus. The format is functional. The source holds these as a separate data set.
The subject of data set [10] is C3H/3T3. Described as §5. Particulars: Mus musculus. The data set is classed as functional, cell-based. Put shortly:
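C3H/3T3 murine embryo fibroblasts seeded at 20 000 cells/mL, incubated 24 h, then infected for 120 min with 80 focus-forming units of Moloney murine sarcoma virus. Medium then replaced with fresh medium containing serial compound concentrations. Cell transformation scored microscopically after 6 days; EC50 taken as the concentration giving 50% inhibition of virus-induced transformation.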
This is another data set of the same source.

Data set [11] can be described thus: Hydrolysis half life in phosphate buffer. The format is ADME. Put shortly:
as §2

On to `COc1ccc2c(c1)COP(=O)(OCC1C[C@H](F)C(n3cnc4c(N)ncnc43)O1)O2` (stereo not given in full), for which the EC50 (usually the midpoint of the concentration-response curve) in data set [1] is 5.67 µM; in data set [4] it was 1.5 µM. Also, the CC50 – broadly, the concentration giving 50% cytotoxicity – in data set [2] was 121 µM. Besides, in [3], the half-life (usually the time needed for the level to fall by half in the phase considered) is 13 h. Besides, the logP (usually the decadic logarithm of the partition coefficient of the neutral form, usually between octanol and water) in data set [5] was 1.04.
In the case of `Cc1cccc2c1OP(=O)(OC[C@@H]1C[C@H](F)C(n3cnc4c(N)ncnc43)O1)OC2` (single isomer, unassigned), in data set [6], the SI amounted to 44. Also, the EC50 in [1] was 3.3 µM; in data set [4], 3.67 µM. In [2], the CC50 is 146 µM. Also, in data set [3], the half-life was 21.6 h. For the same compound, the logP in [5] came to 1.29.
The compound `Cc1cccc2c1OP(=O)(OC[C@@H]1C[C@@H](F)[C@H](n3cnc4c(N)ncnc43)O1)OC2` (stereo not given in full) registered an SI in [6] of 10. Moreover, the EC50 in [1] was 12.5 µM; in data set [8] it was 2.83 µM; in data set [4], 11.7 µM. In data set [2], half-maximal cytotoxicity (CC50) was put at 118 µM. In [7], this compound displayed an MCC above 50 µM. This compound also showed a half-life in data set [3] of 23.4 h. The compound further returned a logP in [5] of 0.93.
`Cc1cccc2c1OP(=O)(OCC1C[C@H](F)C(n3cnc4c(O)ncnc43)O1)OC2` (stereo not given in full) showed an SI in [6] of 26. The figures for the EC50 in data set [1], in data set [8] and in [4] were 3.57 µM, above 50 µM and 3.57 µM, respectively. In addition, the CC50 in data set [2] was above 250 µM. For the same compound, in data set [7], the MCC is above 50 µM. This compound also showed a half-life in [3] of 22.2 h. For the same compound, the logP in data set [5] came to 0.51.
The compound `Nc1ncnc2c1ncn2[C@@H]1OC(CO)C[C@H]1F` (single isomer, unassigned) showed an MCC in [9] above 50 µM. Besides, the EC50 in data set [1] was above 250 µM; in data set [4], above 250 µM; in data set [10], above 50 µM. Besides, the CC50 in data set [2] was above 250 µM. In [5], this compound returned a logP of -0.2.
Take `Cc1cn([C@H]2C=C[C@@H](CO)O2)c(=O)[nH]c1=O` [STAVUDINE]: in data set [2], the CC50 stood at 56 µM.
In the case of `Nc1ncnc2c1ncn2C1OC(COP2(=O)OCc3ccccc3O2)C[C@@H]1F` (stereo not given in full), the half-life in data set [11] was 8.9 h. In addition, the SI in [6] came to 74. Also, the EC50 in [1] amounted to 1.85 µM; in [8] it was 1.7 µM; in [4], 4.53 µM. Moreover, in data set [2], the midpoint of cytotoxicity, the CC50, lay at 137 µM. The MCC in [7] is above 50 µM. This compound also had a logP in data set [5] of 0.95.
For `OCC1C[C@H](F)C(n2cnc3c(O)ncnc32)O1` (stereo not given in full), the SI in data set [6] was above 8. The EC50 in [1] was 30 µM; in [8], above 50 µM; in data set [4] it was 41.7 µM. The CC50 in [2] was above 250 µM. In data set [7], this compound had an MCC above 50 µM. In data set [5], this compound displayed a logP of -1.19.
`Nc1ncnc2c1ncn2[C@H]1CC[C@@H](CO)O1` registered an SI in data set [6] above 57. Further, the MCC in [9] is above 50 µM. For the same compound, the EC50 turned out to be 4.55 µM in [1], 4.33 µM in data set [4] and 39.1 µM in data set [10]. In data set [2], this compound had a CC50 above 250 µM.
Compound `Nc1ncnc2c1ncn2C1OC(COP2(=O)OCc3ccccc3O2)C[C@H]1F` (stereo not given in full) returned an SI in data set [6] above 19. Besides, the values for the EC50 in [1], in data set [8] and in data set [4] were 13 µM, 4.7 µM and 19 µM, respectively. This compound also showed a CC50 in [2] above 250 µM. Also, the MCC in [7] is above 50 µM. This compound also had a half-life in data set [3] of 8.4 h. Also, in [5], the logP was found to be 0.72.
With `OCC1C[C@@H](F)C(n2cnc3c(O)ncnc32)O1` (stereo not given in full), the EC50 in data set [1] is above 250 µM; in [8], above 50 µM; in [4], above 250 µM. Also, the CC50 in data set [2] is above 250 µM. Also, the MCC in [7] is above 50 µM. This compound also showed a logP in data set [5] of -0.96.
As to `Nc1ncnc2c1ncn2[C@@H]1O[C@H](CO)C[C@@H]1F` [LODENOSINE], the SI in data set [6] is above 6.8. In addition, in data set [9], the MCC was above 50 µM. Besides, the EC50 in [1] was 40 µM; in data set [4], 36.7 µM; in data set [10] it was above 50 µM. The same compound came in with a CC50 in [2] above 250 µM. Further, the logP in [5] was -0.16.
Compound `Cc1cccc2c1OP(=O)(OCC1C[C@@H](F)C(n3cnc4c(O)ncnc43)O1)OC2` (stereo not given in full) gave an SI in [6] above 8. Besides, the EC50 was 31.7 µM in data set [1], above 50 µM in data set [8] and 75 µM in data set [4]. In [2], this compound returned a CC50 above 250 µM. The compound further registered an MCC in data set [7] above 50 µM. Also, in data set [3], the half-life was 22.7 h. For the same compound, the logP in data set [5] stood at 0.24.
`COc1ccc2c(c1)COP(=O)(OCC1C[C@@H](F)C(n3cnc4c(N)ncnc43)O1)O2` (stereo not given in full) gave an SI in data set [6] above 12. Moreover, the EC50 in [1] is 25 µM; in data set [4], 20 µM. The compound further came in with a CC50 in data set [2] above 250 µM. In [3], this compound showed a half-life of 12.3 h. This compound displayed a logP in data set [5] of 0.71.

(Values after ChEMBL document CHEMBL1132719, “cycloSal-Pronucleotides of 2'-fluoro-ara- and 2'-fluoro-ribo-2',3'- dideoxyadenosine as a strategy to bypass a metabolic blockade” (J Med Chem, 1999).)
